Assay outcomes: PubChem BioAssay, several laboratories
ADAM17 inh: ADAM17 inhibitors, primary screen, biochemical, QFRET. Disintegrin and metalloproteinase domain-containing protein 17 (Homo sapiens), P78536. 0.83% of 370,000 active. inhibition, % at 6.95 µM. AID 720648, 2013. recombinant ADAM17, EDANS/DABCYL FRET peptide cleavage;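 active means inhibition above the mean of compounds lying between control limits plus 3 SD, set per campaign, cut at about 8.5% in these data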;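 further: 0% = DMSO-only wells as the low control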
MT1-MMP act inh: blockers of MT1-MMP proenzyme processing, primary screen, HT1080 RFP-PRO-GFP cells, GFP/RFP fluorescence; 0.061% of 360,000 active; GFP/RFP ratio fluorescence, overnight; percent of plate control window, DMSO zero; GFP/RFP ratio change, % at 20 µM; Matrix metalloproteinase-14 (Homo sapiens), P50281;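 active means GFP/RFP ratio change of at least 30% with cell ATP level not reduced by more than half and red fluorescence within 50% of control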
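Test system: HT1080 cells expressing an RFP-PRO-GFP fluorescent reporter construct / Compound dosing: single-point 20 µM compound, 1% DMSO / Schedule: cells overnight before dosing, compound overnight, 37 °C, 5% CO2 / Evaluation: GFP/RFP fluorescence ratio / Control set: DMSO and RFP-L50D-GFP cell wells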
MPTP inh: mitochondrial permeability transition pore inhibitors, primary screen, biochemical, isolated mouse mitochondria, absorbance; Ca2+ swelling absorbance, 30 min; inhibition, % at 10 µM; 1.4% of 360,000 active;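 active means inhibition of 50% or more, scaled per plate between neutral and stimulator controls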;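 further: 0% = DMSO wells given calcium and 100% = 1 mM EGTA wells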
ADAM10 inh: human ADAM10 inhibitors, primary screen, biochemical, QFRET, HTS; inhibition, % at 7 µM; recombinant ADAM10, EDANS/DABCYL FRET peptide cleavage, 3 h; AID 720582, 2013; 0.62% of 370,000 active; Disintegrin and metalloproteinase domain-containing protein 10 (Homo sapiens), O14672;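 active means inhibition above a per-campaign cutoff equal to the mean of compounds falling between control-based bounds plus 3 SD, cut at about 20% in these data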;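 further: 0% = DMSO wells while the 100% control is not disclosed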
Target sequence (O14672 214-748 limits assumed): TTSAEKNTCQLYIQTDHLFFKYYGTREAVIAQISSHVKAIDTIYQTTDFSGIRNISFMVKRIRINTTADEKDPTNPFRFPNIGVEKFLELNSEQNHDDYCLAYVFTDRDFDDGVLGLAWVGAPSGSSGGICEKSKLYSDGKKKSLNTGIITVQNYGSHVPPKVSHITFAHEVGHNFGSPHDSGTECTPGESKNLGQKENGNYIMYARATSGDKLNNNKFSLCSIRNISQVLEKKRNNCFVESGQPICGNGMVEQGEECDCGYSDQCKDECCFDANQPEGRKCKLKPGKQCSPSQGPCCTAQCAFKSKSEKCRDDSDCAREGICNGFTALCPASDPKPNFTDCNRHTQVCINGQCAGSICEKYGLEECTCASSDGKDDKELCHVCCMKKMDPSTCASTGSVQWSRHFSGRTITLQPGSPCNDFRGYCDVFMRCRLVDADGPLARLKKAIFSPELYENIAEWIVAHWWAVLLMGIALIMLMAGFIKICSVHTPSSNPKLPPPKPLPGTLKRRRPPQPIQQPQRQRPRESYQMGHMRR
NR3A LBD binder: binders of NR3A ligand-binding domain, primary screen, biophysical, differential scanning fluorimetry, uHTS; Tm shift relative to glycine control, % at 25 µM; 2.5% of 340,000 active; Glutamate receptor ionotropic, NMDA 3A (GRIN3A) ligand-binding domain; NR3A LBD differential scanning fluorimetry, Tm shift; 0% = protein alone, 100% = glycine-bound protein;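 active means melting temperature shift of at least 10% of the positive control shift, at one fixed dose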
SKN-1 block: suppressors of acrylamide-induced Pgst-4::GFP reporter in worms, primary screen, SKN-1 inhibitor project, whole organism, uHTS, GFP/RFP fluorescence ratio, strain VP596; AID 624304, 2012; 0.49% of 360,000 active; inhibition, % at 21.8 µM; C. elegans VP596 Pgst-4::GFP/RFP ratio, 24 h;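 active means interference check ratio from 0.5 to 1.5 plus GFP to RFP signal ratio inhibition reaching or exceeding a fixed threshold, cut at about 30% in these data, passing the limit was not always enough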
The depositor's hits bear a star; / = no result given. Compounds with a hit are over-represented: about 4.7% of the library has one in this group of screens.

SMILES	ADAM17 inh	MT1-MMP act inh	MPTP inh	ADAM10 inh	NR3A LBD binder	SKN-1 block
O=C1CN(C(=O)c2ccc(Br)o2)C(c2ccccc2)c2cc(Br)ccc2N1 (stereo not drawn)	0	-29	0	-3	-1	59*
Cc1cccn2cc(-c3cccc(NC(=O)c4cccs4)c3)nc12	1	3	-3	11	23*	14
O=S(=O)(Nc1ccc(N=Nc2ccc(O)c3ccccc23)cc1)c1ccccc1	14*	-42	29	16	8	9
Oc1[nH]c2ccc(Br)cc2c1N=NC(=S)Nc1ccc(F)cc1	-2	11	7	4	18*	12
O=C(Nc1cccc(O)c1)c1c(O)c2ccccc2[nH]c1=O	-8	2	2	-12	44*	-12
COC(=O)C1CN(CCc2ccccc2)CCS(=O)(=O)N1Cc1ccc(Cl)cc1 (stereo not drawn)	0	/	/	-66	/	/
NC(=O)c1ccsc1NC(=O)COC(=O)Cc1cccc2ccccc12	2	-3	-3	-4	24*	-7
O=C(O)/C=C/c1ccc2ccccc2n1	0	1	0	-2	-1	6
COc1ccc(-c2nc(SCC(=O)Nc3cc(C)on3)n[nH]2)cc1	/	1	-3	/	10*	22
CC(=O)c1cccc(N(CC(=O)NCCc2ccccc2)C(=O)c2csnn2)c1	-3	0	-3	-1	-1	10
CCN(CC)S(=O)(=O)c1ccc(C(=O)OC2CCCCC2CN(C)C)cc1 (stereo not drawn)	-6	7	1	3	-3	8
CCN(CC)c1ccc(N=Cc2ccccc2[N+](=O)[O-])cc1	1	52*	2	0	-2	10
COc1cc(/C=N/Nc2nc3ccccc3o2)cc(OC)c1O	-9	0	0	-27	4	-7
O=C1C2(CCCC13COC(c1ccc(O)cc1)OC3)COC(c1ccc(O)cc1)OC2 (stereo not drawn)	-1	/	/	2	26*	/
Cc1[nH]c2ccccc2c1SCC(=O)NNC(=O)Nc1ccc(OC(F)(F)F)cc1	7	5	7	14	12*	-2
O=C(CNc1ccccc1)N/N=C/c1ccc([N+](=O)[O-])o1	1	-10	2	11	2	-10
COc1cc(/C=C/C(=O)OCC(=O)N2c3ccccc3CC2C)cc(OC)c1OC (stereo not drawn)	-35	-1	1	-124	1	9
COCCn1c(=NC(=O)c2sc3ccccc3c2Cl)sc2cc(S(N)(=O)=O)ccc21	-3	0	-2	-26	23*	17
OCCNC(=S)Nc1ccc(Oc2ccccc2)cc1	2	2	5	6	-2	2
COc1ccc(S(=O)(=O)NC(C(=O)NCCc2ccccn2)C(C)C)cc1 (stereo not drawn)	-2	5	0	-7	1	0
COC(=O)CC1Sc2ccccc2NC1=O (stereo not drawn)	-39	6	0	-3	14*	-26
COC(=O)c1sc(NC(=O)/C=C/c2ccc(C)cc2)nc1C	1	2	3	1	23*	9
Cc1ccccc1NC(=S)Nc1ccccc1	-3	4	0	-11	1	1
O=C(C1=C[C@@H]2[C@H]3C(=O)N(c4cccc(Cl)c4)C(=O)[C@H]3[C@@H](C(=O)c3ccc(Cl)cc3)N2C=C1)c1ccccc1	/	1	4	/	14*	32
Cc1[nH]nc2c1C(c1ccc(Br)cc1)N(c1ccccc1)C2=O (stereo not drawn)	-1	/	/	-10	/	/
SMILES	ADAM17 inh	MT1-MMP act inh	MPTP inh	ADAM10 inh	NR3A LBD binder	SKN-1 block
COc1ccc2c(c1)C(CC(=O)NN)CCC2 (stereo not drawn)	-2	5	-2	2	1	6
N#Cc1c(NC(=O)C2C3C=CC(C3)C2C(=O)O)sc2c1CCCCC2 (stereo not drawn)	-3	0	-1	3	-35	-1
COc1ccc(Nc2nc(-c3cccc(OC)c3O)nc3ccccc23)cc1	3	-13	1	13	11*	19
CC(=O)Oc1c(Cl)cc(Cl)cc1/C=C/c1ccc2ccccc2n1	-1	-265	12	-5	-11	12
COc1cccc(C(=O)N=c2sc3c(C)ccc(OC)c3n2C)c1	0	-3	0	-10	12*	-5
CN=C1CC(SC)=C1c1ccc(C)cc1	-3	-6	-4	-1	19*	15
NS(=O)(=O)c1ccc(CCNC(=O)C2CCN(S(=O)(=O)c3ccc(Br)s3)CC2)cc1	1	1	-1	-5	13*	5
CCCn1c(C(C)Nc2nc(-c3cccc(Br)c3)cs2)nc2ccccc21 (stereo not drawn)	1	1	1	9	-7	12
CCOC(=O)c1ccc(NC(=S)N2CCSC2c2ccc(Br)cc2)cc1 (stereo not drawn)	0	5	-2	2	18*	-1
O=C(C[n+]1ccccc1)NNc1ccccc1	-5	-1	0	-12	1	13
CC1(c2nnc(-c3ccccc3)o2)CC(c2ccc([N+](=O)[O-])cc2)=NO1 (stereo not drawn)	1	7	1	4	-14	1
O=C(CCCN1C(=O)/C(=C/c2cccs2)SC1=S)Nc1ccccc1O	-1	6	4	5	10*	12
CCN1CCc2c(C#N)c(N3CCCCC3)nc(N3CCOCC3)c2C1	-88	-9	0	-258	2	-3
COc1cc(C(F)(F)F)c(C(=O)N(C)Cc2cccc(Cl)c2)cn1	2	-2	2	-2	14*	-7
O=C(Nc1cccc(C2OCCCO2)c1)c1cccs1	1	-2	0	1	21*	5
C=CC[C@@H](CC(=O)N[C@@H](CO)Cc1ccccc1)C(=O)N[C@H](COC(=O)[C@@H](CC=C)Cc1ccc(F)cc1)Cc1ccccc1	-5	0	-1	-4	-3	8
Cc1ccc(-c2csc(NC(=O)CSc3nc4ccccc4[nH]3)n2)cc1	7	3	48	12	20*	-2
N#Cc1cc(-c2ccc(Cl)cc2)cnc1Sc1ccc(F)cc1	-1	1	7	-1	13*	3
